Results taken from ChEMBL document CHEMBL3425488, “Novel histone deacetylase inhibitors induce growth arrest, apoptosis, and differentiation in sarcoma cancer stem cells” (J Med Chem, 2015).
Active and inactive are the calls of the source. No cut-off for these calls is given here.

What was measured:
[1] = biological target: Histone deacetylase (Homo sapiens) (UniProt Q13547+O15379+Q9UBN7+Q92769+Q9UQL6+Q8WUI4+Q9BY41+Q96DB2+P56524+Q9UKV0+Q969S8); details: MG-63, 0.5 to 2 uM
Histone deacetylase 3 = Histone deacetylase 3 (Homo sapiens, UniProt O15379); assay: Inhibition of recombinant HDAC3 (unknown origin) by homogeneous fluorescence release assay
Histone deacetylase 3, sequence (O15379 whole entry): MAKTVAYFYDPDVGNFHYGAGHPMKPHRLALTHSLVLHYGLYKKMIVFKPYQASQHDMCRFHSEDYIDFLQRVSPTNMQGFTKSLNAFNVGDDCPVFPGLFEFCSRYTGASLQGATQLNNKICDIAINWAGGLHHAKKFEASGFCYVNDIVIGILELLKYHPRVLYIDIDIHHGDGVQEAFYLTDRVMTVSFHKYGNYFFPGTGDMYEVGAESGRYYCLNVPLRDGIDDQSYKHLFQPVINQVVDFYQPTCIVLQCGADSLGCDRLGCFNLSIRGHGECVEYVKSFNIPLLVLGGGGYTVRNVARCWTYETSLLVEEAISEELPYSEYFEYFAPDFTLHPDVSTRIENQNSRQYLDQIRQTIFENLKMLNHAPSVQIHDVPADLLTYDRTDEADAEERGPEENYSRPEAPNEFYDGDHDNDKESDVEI

Histone deacetylase 11 = biological target: T1, Histone deacetylase 11 (Homo sapiens, UniProt Q96DB2); assay: Inhibition of recombinant HDAC11 (unknown origin) by homogeneous fluorescence release assay
T1 sequence (Q96DB2 whole entry): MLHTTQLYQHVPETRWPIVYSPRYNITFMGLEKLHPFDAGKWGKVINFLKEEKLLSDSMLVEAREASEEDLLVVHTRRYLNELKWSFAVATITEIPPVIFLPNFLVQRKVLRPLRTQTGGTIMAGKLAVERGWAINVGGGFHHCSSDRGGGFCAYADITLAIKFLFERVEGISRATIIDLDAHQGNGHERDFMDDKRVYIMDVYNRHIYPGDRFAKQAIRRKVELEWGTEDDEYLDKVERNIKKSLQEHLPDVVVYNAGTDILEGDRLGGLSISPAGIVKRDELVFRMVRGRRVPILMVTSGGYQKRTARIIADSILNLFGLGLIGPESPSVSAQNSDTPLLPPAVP

[2] = Cytotoxicity against human MG63 cells assessed as growth inhibition at 0.5 uM treated for 14 days measured on day 14 post last treatment by Alamar Blue assay; assay type: cell-based; details: mg-63, 336 h
Method in brief: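 MG-63 sarcosphere-derived cells, 10000 seeded, grown in complete α-MEM to 70% confluence. Then kept in mineralization medium (10 mM β-glycerophosphate, 10−8 M dexamethasone, ascorbic acid 2-phosphate) with continuous compound exposure (0.025–0.5 μM) for 14 days. Viability then read by Alamar Blue.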

Histone deacetylase 8 = biological target: T2, Histone deacetylase 8 (Homo sapiens, UniProt Q9BY41); assay: Inhibition of recombinant HDAC8 (unknown origin) by homogeneous fluorescence release assay
T2 sequence (Q9BY41 whole entry): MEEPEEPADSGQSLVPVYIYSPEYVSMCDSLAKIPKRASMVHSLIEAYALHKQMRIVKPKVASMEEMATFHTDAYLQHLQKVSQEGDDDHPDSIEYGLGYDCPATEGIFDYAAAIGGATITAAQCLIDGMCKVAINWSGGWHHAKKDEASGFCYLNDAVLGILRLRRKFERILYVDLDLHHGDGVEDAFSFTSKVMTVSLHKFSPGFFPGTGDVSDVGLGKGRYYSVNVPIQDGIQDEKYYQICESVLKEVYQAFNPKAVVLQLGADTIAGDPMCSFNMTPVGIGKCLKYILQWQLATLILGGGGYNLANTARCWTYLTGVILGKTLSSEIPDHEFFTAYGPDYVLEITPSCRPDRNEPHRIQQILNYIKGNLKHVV

Histone deacetylase 2 = Histone deacetylase 2 (Homo sapiens, UniProt Q92769); assay: Inhibition of recombinant HDAC2 (unknown origin) by homogeneous fluorescence release assay
Histone deacetylase 2, sequence (Q92769 whole entry): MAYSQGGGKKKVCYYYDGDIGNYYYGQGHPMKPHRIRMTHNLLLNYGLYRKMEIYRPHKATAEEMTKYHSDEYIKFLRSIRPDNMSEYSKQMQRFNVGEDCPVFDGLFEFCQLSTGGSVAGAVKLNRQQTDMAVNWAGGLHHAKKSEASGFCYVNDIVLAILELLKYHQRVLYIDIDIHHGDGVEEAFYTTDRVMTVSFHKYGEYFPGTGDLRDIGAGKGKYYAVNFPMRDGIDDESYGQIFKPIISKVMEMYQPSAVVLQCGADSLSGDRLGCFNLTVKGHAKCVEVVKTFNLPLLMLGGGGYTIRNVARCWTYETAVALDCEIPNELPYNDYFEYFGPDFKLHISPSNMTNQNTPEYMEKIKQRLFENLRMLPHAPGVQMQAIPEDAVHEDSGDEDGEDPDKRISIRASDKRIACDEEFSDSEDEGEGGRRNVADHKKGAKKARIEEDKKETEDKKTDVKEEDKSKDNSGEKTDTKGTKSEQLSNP

Histone deacetylase 1 = Histone deacetylase 1 (Homo sapiens, UniProt Q13547); assay: Inhibition of recombinant HDAC1 (unknown origin) by homogeneous fluorescence release assay
Histone deacetylase 1, sequence (Q13547 whole entry): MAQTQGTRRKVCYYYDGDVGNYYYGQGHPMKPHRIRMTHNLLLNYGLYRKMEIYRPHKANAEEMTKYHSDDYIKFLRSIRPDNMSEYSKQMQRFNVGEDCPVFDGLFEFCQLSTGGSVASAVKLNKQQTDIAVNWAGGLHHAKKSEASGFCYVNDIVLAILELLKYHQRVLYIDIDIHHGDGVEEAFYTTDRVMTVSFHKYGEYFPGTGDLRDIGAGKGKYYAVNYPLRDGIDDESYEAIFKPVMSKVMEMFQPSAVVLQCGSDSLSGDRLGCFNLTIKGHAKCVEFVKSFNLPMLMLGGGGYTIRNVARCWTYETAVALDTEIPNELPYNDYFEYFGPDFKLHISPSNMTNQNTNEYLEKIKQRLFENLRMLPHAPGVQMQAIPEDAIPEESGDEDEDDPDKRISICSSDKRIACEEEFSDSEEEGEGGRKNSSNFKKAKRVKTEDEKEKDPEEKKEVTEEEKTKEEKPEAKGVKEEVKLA

[3] = biological target: T3, Protein deacetylase HDAC6 (Homo sapiens, UniProt Q9UBN7); assay: Inhibition of recombinant HDAC6 (unknown origin) by homogeneous fluorescence release assay
T3 sequence (Q9UBN7 whole entry): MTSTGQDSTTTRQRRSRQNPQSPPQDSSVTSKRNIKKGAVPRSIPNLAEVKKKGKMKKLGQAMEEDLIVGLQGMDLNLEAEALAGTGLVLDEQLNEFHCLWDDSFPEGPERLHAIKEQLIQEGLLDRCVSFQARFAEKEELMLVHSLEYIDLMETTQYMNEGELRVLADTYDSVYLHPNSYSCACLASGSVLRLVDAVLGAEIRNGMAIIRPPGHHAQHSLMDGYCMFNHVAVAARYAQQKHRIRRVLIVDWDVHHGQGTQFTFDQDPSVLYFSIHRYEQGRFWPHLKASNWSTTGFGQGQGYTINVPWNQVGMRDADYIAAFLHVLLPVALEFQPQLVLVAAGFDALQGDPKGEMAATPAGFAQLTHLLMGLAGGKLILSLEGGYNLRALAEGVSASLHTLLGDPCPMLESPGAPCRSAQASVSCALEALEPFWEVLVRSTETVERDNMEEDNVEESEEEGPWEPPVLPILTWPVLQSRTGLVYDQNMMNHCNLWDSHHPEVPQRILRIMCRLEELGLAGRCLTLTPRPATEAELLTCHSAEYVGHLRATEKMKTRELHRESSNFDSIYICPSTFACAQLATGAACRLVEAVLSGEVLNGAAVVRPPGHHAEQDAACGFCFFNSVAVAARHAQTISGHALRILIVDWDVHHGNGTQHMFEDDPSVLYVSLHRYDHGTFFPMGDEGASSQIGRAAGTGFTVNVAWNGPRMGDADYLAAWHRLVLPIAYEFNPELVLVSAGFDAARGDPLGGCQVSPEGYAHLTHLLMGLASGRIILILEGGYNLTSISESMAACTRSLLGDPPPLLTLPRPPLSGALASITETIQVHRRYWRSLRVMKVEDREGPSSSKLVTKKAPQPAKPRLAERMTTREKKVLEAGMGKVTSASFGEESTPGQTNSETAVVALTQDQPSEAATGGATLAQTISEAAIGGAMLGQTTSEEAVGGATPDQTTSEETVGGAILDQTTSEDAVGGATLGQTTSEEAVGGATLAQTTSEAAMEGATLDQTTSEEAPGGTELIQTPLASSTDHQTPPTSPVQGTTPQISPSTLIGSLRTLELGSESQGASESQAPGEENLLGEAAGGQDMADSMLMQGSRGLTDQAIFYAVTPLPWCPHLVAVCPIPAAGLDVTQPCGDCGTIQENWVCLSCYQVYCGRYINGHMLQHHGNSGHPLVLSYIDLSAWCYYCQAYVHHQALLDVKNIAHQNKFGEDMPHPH

MG-63 = assay: Induction of human MG63 cell differentiation assessed as increase in bone nodule formation at 0.025 to 0.5 uM after 14 days by Alizarin Red S staining-based spectrophotometric analysis relative to control; assay type: functional
Method in brief: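 MG-63 sarcosphere-derived cells in mineralization medium (10 mM β-glycerophosphate, 10−8 M dexamethasone, ascorbic acid 2-phosphate) with continuous 0.025–0.5 μM exposure for 14 days. Fixed in 3.7% paraformaldehyde, then stained with 2% Alizarin Red S, pH 4.2, for 1 h. Dye eluted with 10% cetylpyridinium chloride and read at 570 nm. OD expressed relative to mineralization-medium control; triplicate.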

Structure (SMILES) | inhibition [1] | IC50 (Histone deacetylase 3) | IC50 (Histone deacetylase 11) | Activity [2] | IC50 (Histone deacetylase 8) | IC50 (Histone deacetylase 2) | IC50 (Histone deacetylase 1) | IC50 [3] | Activity (MG-63)
O=C(CCCCSc1nc(-c2ccc(-c3ccccc3)cc2)cc(=O)[nH]1)NO | Active | – | – | – | – | – | – | – | –
O=C(/C=C/c1ccc(NC(=O)C(Cc2ccccc2)c2ccccc2)cn1)NO (centres undefined) | – | 80 nM | 10200 nM | Toxic | 610 nM | 1770 nM | 1420 nM | 10 nM | inactive
